Columns and labels:
[1] = Tested for extracellular drug concentration required to kill 50 percent of V-79 cells after one hour incubation period; conditions: Chinese hamster, V79 cells; read-out: LD50
[2] = Tested for extracellular drug concentration required to kill 50 percent of V-79 cells after one hour incubation period and subsequent exposure red light; conditions: Chinese hamster, V79 cells; read-out: LD50
Mus musculus [3] = assay: Tested for plasma concentration in tumor-bearing mice after 1 day by intravenous administration at 1 umol/kg; assay type: functional
Method in brief: (§1)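 Male BALB/c AnN mice carrying intradermal EMT-6 tumours on the hind thighs (2×10^5 cells; used 6-8 days later at 4-8 mm diameter) received 1 μmol/kg iv via the tail vein in 10% Cremophor emulsion. Plasma from orbital-sinus blood and excised tissue were extracted with DMF overnight at 37 °C, then centrifuged. Dye was read by fluorescence (ex 766, em 780 nm) against per-tissue calibration curves. Mean with SE, n = 3.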

Mus musculus [4] = assay: Tested for plasma concentration in tumor-bearing mice after 1 hour by intravenous administration at 1 umol/kg; assay type: functional
Method in brief: as §1

Mus musculus [5] = assay: Tested for plasma concentration in tumor-bearing mice after 12 hour by intravenous administration at 1 umol/kg; assay type: functional
Method in brief: as §1

Mus musculus [6] = assay: Tested for plasma concentration in tumor-bearing mice after 2 day by intravenous administration at 1 umol/kg; assay type: functional
Method in brief: as §1

Mus musculus [7] = assay: Tested for plasma concentration in tumor-bearing mice after 3 hour by intravenous administration at 1 umol/kg; assay type: functional
Method in brief: as §1

Mus musculus [8] = assay: Tested for plasma concentration in tumor-bearing mice after 3 day by intravenous administration at 1 umol/kg; assay type: functional
Method in brief: as §1

Mus musculus [9] = assay: Tested for plasma concentration in tumor-bearing mice after 6 hour by intravenous administration at 1 umol/kg; assay type: functional
Method in brief: as §1

Mus musculus [10] = assay: Tested for plasma concentration in tumor-bearing mice after 7 day by intravenous administration at 1 umol/kg; assay type: functional
Method in brief: as §1

Mus musculus [11] = assay: Mean tissue uptake in skin determined in tumor-bearing mice after 7 days by intravenous administration at 1 umol/kg; assay type: functional
Method in brief: as §1

Mus musculus [12] = assay: Mean tissue uptake in tumor determined in tumor-bearing mice after 1 day by intravenous administration at 1 umol/kg; assay type: functional
Method in brief: as §1

Mus musculus [13] = assay: Mean tissue uptake in tumor determined in tumor-bearing mice after 1 hour by intravenous administration at 1 umol/kg; assay type: functional
Method in brief: as §1

Mus musculus [14] = assay: Mean tissue uptake in tumor determined in tumor-bearing mice after 12 hour by intravenous administration at 1 umol/kg; assay type: functional
Method in brief: as §1

Mus musculus [15] = assay: Mean tissue uptake in tumor determined in tumor-bearing mice after 2 day by intravenous administration at 1 umol/kg; assay type: functional
Method in brief: as §1

Mus musculus [16] = assay: Mean tissue uptake in tumor determined in tumor-bearing mice after 3 hour by intravenous administration at 1 umol/kg; assay type: functional
Method in brief: as §1

Mus musculus [17] = assay: Mean tissue uptake in tumor determined in tumor-bearing mice after 3 day by intravenous administration at 1 umol/kg; assay type: functional
Method in brief: as §1

Mus musculus [18] = assay: Mean tissue uptake in tumor determined in tumor-bearing mice after 7 day by intravenous administration at 1 umol/kg; assay type: functional
Method in brief: as §1

Mus musculus [19] = assay: Mean tissue uptake in muscle determined in tumor-bearing mice after 1 hour by intravenous administration at 1 umol/kg; assay type: functional
Method in brief: as §1

Mus musculus [20] = assay: Mean tissue uptake in muscle determined in tumor-bearing mice after 12 hour by intravenous administration at 1 umol/kg; assay type: functional
Method in brief: as §1

Mus musculus [21] = assay: Mean tissue uptake in muscle determined in tumor-bearing mice after 1 day by intravenous administration at 1 umol/kg; assay type: functional
Method in brief: as §1

Mus musculus [22] = assay: Mean tissue uptake in muscle determined in tumor-bearing mice after 2 day by intravenous administration at 1 umol/kg; assay type: functional
Method in brief: as §1

Mus musculus [23] = assay: Mean tissue uptake in muscle determined in tumor-bearing mice after 3 hour by intravenous administration at 1 umol/kg; assay type: functional
Method in brief: as §1

Mus musculus [24] = assay: Mean tissue uptake in muscle determined in tumor-bearing mice after 3 days by intravenous administration at 1 umol/kg; assay type: functional
Method in brief: as §1

Mus musculus [25] = assay: Mean tissue uptake in muscle determined in tumor-bearing mice after 6 hour by intravenous administration at 1 umol/kg; assay type: functional
Method in brief: as §1

Mus musculus [26] = assay: Mean tissue uptake in muscle determined in tumor-bearing mice after 7 days by intravenous administration at 1 umol/kg; assay type: functional
Method in brief: as §1

Mus musculus [27] = assay: Mean tissue uptake in skin determined in tumor-bearing mice after 12 hr by intravenous administration at 1 umol/kg; assay type: functional
Method in brief: as §1

Mus musculus [28] = assay: Mean tissue uptake in skin determined in tumor-bearing mice after 1 day by intravenous administration at 1 umol/kg; assay type: functional
Method in brief: as §1

Mus musculus [29] = assay: Mean tissue uptake in skin determined in tumor-bearing mice after 1 hr by intravenous administration at 1 umol/kg; assay type: functional
Method in brief: as §1

Mus musculus [30] = assay: Mean tissue uptake in skin determined in tumor-bearing mice after 2 day by intravenous administration at 1 umol/kg; assay type: functional
Method in brief: as §1

Mus musculus [31] = assay: Mean tissue uptake in skin determined in tumor-bearing mice after 3 days by intravenous administration at 1 umol/kg; assay type: functional
Method in brief: as §1

Mus musculus [32] = assay: Mean tissue uptake in skin determined in tumor-bearing mice after 3 hr by intravenous administration at 1 umol/kg; assay type: functional
Method in brief: as §1

Mus musculus [33] = assay: Mean tissue uptake in skin determined in tumor-bearing mice after 6 hr by intravenous administration at 1 umol/kg; assay type: functional
Method in brief: as §1

[34] = Tumor/muscle uptake ratio after 12 hr; assay type: functional, Muscle tissue
Method in brief: (§2)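 The ratio of tumour uptake (μg/g) to muscle uptake (μg/g), or to plasma concentration (μg/mL), was taken at each time point. Mice were EMT-6-bearing BALB/c (n = 3) given 1 μmol/kg iv in 10% Cremophor emulsion. Dye was measured by fluorescence (ex 766, em 780 nm) in DMF extracts and quantified against tissue-specific calibration curves.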

[35] = Tumor/muscle uptake ratio after 1 day; assay type: functional, Muscle tissue
Method in brief: as §2

[36] = Tumor/muscle uptake ratio after 1 hr; assay type: functional, Muscle tissue
Method in brief: as §2

[37] = Tumor/muscle uptake ratio after 2 day; assay type: functional, Muscle tissue
Method in brief: as §2

[38] = Tumor/muscle uptake ratio after 3 days; assay type: functional, Muscle tissue
Method in brief: as §2

[39] = Tumor/muscle uptake ratio after 3 hr; assay type: functional, Muscle tissue
Method in brief: as §2

[40] = Tumor/muscle uptake ratio after 6 hr; assay type: functional, Muscle tissue
Method in brief: as §2

[41] = Tumor/muscle uptake ratio after 7 days; assay type: functional, Muscle tissue
Method in brief: as §2

[42] = Tumor/plasma uptake ratio after 1 day; assay type: functional
Method in brief: as §2

[43] = Tumor/plasma uptake ratio after 1 hr; assay type: functional
Method in brief: as §2

[44] = Tumor/plasma uptake ratio after 2 day; assay type: functional
Method in brief: as §2

[45] = Tumor/plasma uptake ratio after 3 days; assay type: functional
Method in brief: as §2

[46] = Tumor/plasma uptake ratio after 3 hr; assay type: functional
Method in brief: as §2

[47] = Tumor/plasma uptake ratio after 6 hr; assay type: functional
Method in brief: as §2

Mus musculus [48] = assay: Mean tissue uptake in tumor determined in tumor-bearing mice after 6 hour by intravenous administration at 1 umol/kg; assay type: functional
Method in brief: as §1

[49] = Tumor/plasma uptake ratio after 12 hr; assay type: functional
Method in brief: as §2

Work on CCCCCC[Si](CCCCCC)(CCCCCC)O[Si]1(O[Si](CCCCCC)(CCCCCC)CCCCCC)n2c3c4cc5ccccc5cc4c2/N=C2N=C(/N=c4/c5cc6ccccc6cc5/c(n41)=N/C1=NC(=N\3)/c3cc4ccccc4cc31)c1cc3ccccc3cc1\2 yielded a CC50 at 1 h [1] of 46 µM and a CC50 at 1 h [2] of 29 µM.
For CC(C)(C)[Si](C)(C)O[Si]1(O[Si](C)(C)C(C)(C)C)n2c3c4cc5ccccc5cc4c2/N=C2N=C(/N=c4/c5cc6ccccc6cc5/c(n41)=N/C1=NC(=N\3)/c3cc4ccccc4cc31)c1cc3ccccc3cc1\2, the CC50 at 1 h [1] was 36 µM and the CC50 at 1 h [2] was 12 µM.
For CC(C)C(C)(C)[Si](C)(C)O[Si]1(O[Si](C)(C)C(C)(C)C(C)C)n2c3c4cc5ccccc5cc4c2/N=C2N=C(/N=c4/c5cc6ccccc6cc5/c(n41)=N/C1=NC(=N\3)/c3cc4ccccc4cc31)c1cc3ccccc3cc1\2, the Blood clearance (Mus musculus [3]) was 2.06 µg/mL, the Blood clearance (Mus musculus [4]) was 12.94 µg/mL and the Blood clearance (Mus musculus [5]) was 5.51 µg/mL. The Blood clearance (Mus musculus [6]) was 0.21 µg/mL, the Blood clearance (Mus musculus [7]) was 11.28 µg/mL and the Blood clearance (Mus musculus [8]) was 0.02 µg/mL. For the same compound, the Blood clearance (Mus musculus [9]) was 9.12 µg/mL, the Blood clearance (Mus musculus [10]) was 0 µg/mL and the Tissue distribution (Mus musculus [11]) was 0.35 µg/g. For the same compound, the Tissue distribution (Mus musculus [12]) was 0.71 µg/g, the Tissue distribution (Mus musculus [13]) was 0.43 µg/g and the Tissue distribution (Mus musculus [14]) was 0.9 µg/g. For the same compound, the Tissue distribution (Mus musculus [15]) was 0.73 µg/g, the Tissue distribution (Mus musculus [16]) was 0.46 µg/g and the Tissue distribution (Mus musculus [17]) was 0.77 µg/g. The Tissue distribution (Mus musculus [18]) was 0.51 µg/g, the Tissue distribution (Mus musculus [19]) was 0.12 µg/g and the Tissue distribution (Mus musculus [20]) was 0.09 µg/g. The Tissue distribution (Mus musculus [21]) was 0.11 µg/g, the Tissue distribution (Mus musculus [22]) was 0.08 µg/g and the Tissue distribution (Mus musculus [23]) was 0.32 µg/g. It also gave a Tissue distribution (Mus musculus [24]) of 0.13 µg/g, a Tissue distribution (Mus musculus [25]) of 0.98 µg/g and a Tissue distribution (Mus musculus [26]) of 0.08 µg/g. It also gave a Tissue distribution (Mus musculus [27]) of 0.56 µg/g, a Tissue distribution (Mus musculus [28]) of 0.46 µg/g and a Tissue distribution (Mus musculus [29]) of 0.13 µg/g. The Tissue distribution (Mus musculus [30]) was 0.43 µg/g, the Tissue distribution (Mus musculus [31]) was 0.44 µg/g and the Tissue distribution (Mus musculus [32]) was 0.51 µg/g. It also gave a Tissue distribution (Mus musculus [33]) of 0.36 µg/g, a Ratio [34] of 10 and a Ratio [35] of 6.4. For the same compound, the Ratio [36] was 3.6, the Ratio [37] was 9.1 and the Ratio [38] was 5.9. It also gave a Ratio [39] of 1.4, a Ratio [40] of 0.7 and a Ratio [41] of 6.4. It also gave a Ratio [42] of 0.34, a Ratio [43] of 0.03 and a Ratio [44] of 3.5. The Ratio [45] was 38, the Ratio [46] was 0.04 and the Ratio [47] was 0.07. For the same compound, the Tissue distribution (Mus musculus [48]) was 0.65 µg/g, the Ratio [49] was 0.16 and the CC50 at 1 h [1] was 6.5 µM. It also gave a CC50 at 1 h [2] of 5.5 µM.
Work on CCCCCCCCCCCCCCCCCC[Si](C)(C)O[Si]1(O[Si](C)(C)CCCCCCCCCCCCCCCCCC)n2c3c4cc5ccccc5cc4c2/N=C2N=C(/N=c4/c5cc6ccccc6cc5/c(n41)=N/C1=NC(=N\3)/c3cc4ccccc4cc31)c1cc3ccccc3cc1\2 yielded a CC50 at 1 h [1] of 4.2 µM and a CC50 at 1 h [2] of 1.8 µM.
